From PMC8165011 (European journal of medicinal chemistry, 2021)
Values after ≈ are worked out from the molar mass of the structure shown. Where two headings read alike, the source gives them in different places.

Key:
Type in all cases: cell-based
[1] = system: antibiotic susceptible E. faecalis ATCC 29212 (Ef12); experiment: MIC assay; conditions: for MIC: Enterococcus faecalis, ATCC29212, read-out: MIC Efl2; for MIC Efl2: E. faecalis ATCC 29212
[2] = system: S. aureus and E. faecalis biofilms; experiment: Biofilm inhibition and destruction at 4x and 8xMIC; conditions: 4x and 8xMIC (data not shown)
[3] = system: tested Gram-positive strains; experiment: MIC assay, summary over the tested Gram-positive strains; conditions: for antimicrobial activity (in words): tested Gram-positive strains
Procedure, shortened: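 CLSI standard broth microdilution. Test compound started at 50 µg/ml and serially diluted 2-fold. Run in triplicate.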

[4] = system: S. aureus ATCC 33591 (Sa91); experiment: MIC assay
[5] = system: S. aureus ATCC 25923 (Sa23), antibiotic susceptible; experiment: MIC assay
[6] = system: S. aureus ATCC 700699 (Sa99); experiment: MIC assay; conditions: for MIC Sa99: S. aureus ATCC 700699
[7] = system: S. aureus ATCC 33592 (Sa92); experiment: MIC assay
[8] = system: S. aureus BAA-2312 (Sa12), antibiotic-resistant; experiment: MIC assay
[9] = system: vancomycin-resistant E. faecium ATCC 700221 (Ef21); experiment: MIC assay
[10] = system: Bacillus subtilis ATCC 6623 (Bs); experiment: MIC assay
[11] = system: S. epidermidis ATCC 700296 (Se); experiment: MIC assay
[12] = system: E. faecium clinical isolates (VRE); experiment: MIC against clinical isolates of E. faecium; conditions: Enterococcus faecium, VRE
[13] = system: E. faecalis clinical isolates (VRE); experiment: MIC against clinical isolates of E. faecalis; conditions: Enterococcus faecalis, VRE
[14] = system: S. aureus clinical isolates (MSSA, MRSA); experiment: MIC against clinical isolates of S. aureus; conditions: Staphylococcus aureus, MRSA|MSSA
[15] = system: S. aureus ATCC 700699 (MRSA) stationary phase persister cells; experiment: Persister cell killing assay; conditions: 64xMIC
[16] = system: S. aureus ATCC 25923 (MSSA); experiment: Multistep
[17] = system: S. aureus ATCC 700699 (MRSA); experiment: Multistep; conditions: within two weeks of the start

O=C(O)c1ccc(-n2cc(CNc3ccc(Br)c(Cl)c3F)c(-c3ccc(C(F)(F)F)cc3)n2)cc1 [Compound 75, 4-[4-[(4-bromo-3-chloro-2-fluoro-anilino)methyl]-3-[4-(trifluoromethyl)phenyl]pyrazol-1-yl]benzoic acid]
MIC [1]: 1.56 µg/mL (≈ 2.74 µM) | biofilm inhibition and destruction [2]: > 95%

O=C(O)c1ccc(-n2cc(CNc3ccccc3)c(-c3ccc(C(F)(F)F)cc3)n2)cc1 [Compound 41, 4-[4-(anilinomethyl)-3-[4-(trifluoromethyl)phenyl]pyrazol-1-yl]benzoic acid]
MIC ([3]; read-out: MIC value as low as): ≥ 3.12 µg/mL

O=C(O)c1ccc(-n2cc(CNc3ccc(Br)c(C(F)(F)F)c3)c(-c3ccc(C(F)(F)F)cc3)n2)cc1 [Compound 63, 4-[4-[[4-bromo-3-(trifluoromethyl)anilino]methyl]-3-[4-(trifluoromethyl)phenyl]pyrazol-1-yl]benzoic acid]
MIC [1]: 1.56 µg/mL (≈ 2.67 µM)

Cc1ccc(NCc2cn(-c3ccc(C(=O)O)cc3)nc2-c2ccc(C(F)(F)F)cc2)cc1Cl [Compound 58, 4-[4-[(3-chloro-4-methyl-anilino)methyl]-3-[4-(trifluoromethyl)phenyl]pyrazol-1-yl]benzoic acid]
antimicrobial activity (in words) [3]: inhibited the growth of tested bacteria efficiently

O=C(O)c1ccc(-n2cc(CNc3ccc(Br)cc3)c(-c3ccc(C(F)(F)F)cc3)n2)cc1 [Compound 47, 4-[4-[(4-bromoanilino)methyl]-3-[4-(trifluoromethyl)phenyl]pyrazol-1-yl]benzoic acid]
MIC ([3]; read-out: MIC value as low as): ≥ 0.78 µg/mL

O=C(O)c1ccc(-n2cc(CNc3cc(Cl)c(O)c(Cl)c3)c(-c3ccc(C(F)(F)F)cc3)n2)cc1 [Compound 78, 4-[4-[(3,5-dichloro-4-hydroxy-anilino)methyl]-3-[4-(trifluoromethyl)phenyl]pyrazol-1-yl]benzoic acid]
antimicrobial activity (in words) [3]: inactivity

O=C(O)c1ccc(-n2cc(CNc3ccc(N4CCOCC4)c(C(F)(F)F)c3)c(-c3ccc(C(F)(F)F)cc3)n2)cc1 [Compound 68, 4-[4-[[4-morpholino-3-(trifluoromethyl)anilino]methyl]-3-[4-(trifluoromethyl)phenyl]pyrazol-1-yl]benzoic acid]
antimicrobial activity (in words) [3]: highly potent

4-[4-[(4-fluoroanilino)methyl]-3-(p-tolyl)pyrazol-1-yl]benzoic acid [Compound 43]
MIC Efl2 [1]: 25 µg/mL | MIC Sa91 [4]: 6.25 µg/mL | MIC Sa23 [5]: 6.25 µg/mL | MIC Sa99 [6]: 6.25 µg/mL | MIC Sa92 [7]: 12.5 µg/mL | MIC Sal2 [8]: 3.12 µg/mL | MIC Ef21 [9]: 6.25 µg/mL | MIC Bs [10]: 1.56 µg/mL | MIC Se [11]: 12.5 µg/mL

O=C(O)c1ccc(-n2cc(CNc3cccc(Br)c3)c(-c3ccc(C(F)(F)F)cc3)n2)cc1 [Compound 46, 4-{4-[(3-bromoanilino)methyl]-3-[4-(trifluoromethyl)phenyl]-1H-pyrazol-1-yl}benzoic acid]
MIC ([3]; read-out: MIC value as low as): ≥ 0.78 µg/mL

O=C(O)c1ccc(-n2cc(CNc3cccc(OC(F)(F)F)c3)c(-c3ccc(C(F)(F)F)cc3)n2)cc1 [Compound 50, 4-[4-[[3-(trifluoromethoxy)anilino]methyl]-3-[4-(trifluoromethyl)phenyl]pyrazol-1-yl]benzoic acid]
MIC ([3]; read-out: MIC values): 0.78 to 3.12 µg/mL (≈ 1.5 to 5.99 µM)

4-[4-[(4-chloroanilino)methyl]-3-(p-tolyl)pyrazol-1-yl]benzoic acid [Compound 45]
MIC Efl2 [1]: 6.25 µg/mL | MIC Sa91 [4]: 1.56 µg/mL | MIC Sa23 [5]: 1.56 µg/mL | MIC Sa99 [6]: 1.56 µg/mL | MIC Sa92 [7]: 1.56 µg/mL | MIC Sal2 [8]: 1.56 µg/mL | MIC Ef21 [9]: 1.56 µg/mL | MIC Bs [10]: 0.78 µg/mL | MIC Se [11]: 3.12 µg/mL

4-[4-[(3-fluoroanilino)methyl]-3-(p-tolyl)pyrazol-1-yl]benzoic acid [Compound 42]
MIC Efl2 [1]: 25 µg/mL | MIC Sa91 [4]: 3.12 µg/mL | MIC Sa23 [5]: 3.12 µg/mL | MIC Sa99 [6]: 3.12 µg/mL | MIC Sa92 [7]: 3.12 µg/mL | MIC Sal2 [8]: 3.12 µg/mL | MIC Ef21 [9]: 6.25 µg/mL | MIC Bs [10]: 1.56 µg/mL | MIC Se [11]: 6.25 µg/mL

O=C(O)c1ccc(-n2cc(CNc3cccc(C(F)(F)F)c3)c(-c3ccc(C(F)(F)F)cc3)n2)cc1 [Compound 48, 4-[4-[[3-(trifluoromethyl)anilino]methyl]-3-[4-(trifluoromethyl)phenyl]pyrazol-1-yl]benzoic acid]
MIC ([6]; Staphylococcus aureus, ATCC700699, read-out: MIC Sa99): 0.39 µg/mL (≈ 0.772 µM) | antimicrobial activity (in words) [3]: potent activity

4-[4-[(3-chloroanilino)methyl]-3-(p-tolyl)pyrazol-1-yl]benzoic acid [Compound 44]
MIC Efl2 [1]: 12.5 µg/mL | MIC Sa91 [4]: 0.78 µg/mL | MIC Sa23 [5]: 1.56 µg/mL | MIC Sa99 [6]: 0.78 µg/mL | MIC Sa92 [7]: 1.56 µg/mL | MIC Sal2 [8]: 1.56 µg/mL | MIC Ef21 [9]: 0.78 µg/mL | MIC Bs [10]: 0.78 µg/mL | MIC Se [11]: 3.12 µg/mL

O=C(O)c1ccc(-n2cc(CNc3cc(F)c(C(F)(F)F)cc3F)c(-c3ccc(C(F)(F)F)cc3)n2)cc1 [Compound 76, 4-[4-[[2,5-difluoro-4-(trifluoromethyl)anilino]methyl]-3-[4-(trifluoromethyl)phenyl]pyrazol-1-yl]benzoic acid]
MIC [1]: 3.12 µg/mL (≈ 5.76 µM)

O=C(O)c1ccc(-n2cc(CNc3ccc(C(=O)O)c(C(F)(F)F)c3)c(-c3ccc(C(F)(F)F)cc3)n2)cc1 [Compound 67, 4-[[1-(4-carboxyphenyl)-3-[4-(trifluoromethyl)phenyl]pyrazol-4-yl]methylamino]-2-(trifluoromethyl)benzoic acid]
antimicrobial activity (in words) [3]: eliminated the activity

Cc1onc(-c2ccccc2)c1C(=O)N[C@@H]1C(=O)N2[C@@H]1SC(C)(C)[C@@H]2C(=O)O [Oxa, Oxacillin]
MIC ([12]; E. faecium 1088168, VRE): > 64 µg/mL | MIC ([12]; E. faecium 1088228, VRE): > 64 µg/mL | MIC ([12]; E. faecium 1088925, VRE): > 64 µg/mL | MIC ([12]; E. faecium 1089544, VRE): > 64 µg/mL | MIC ([12]; E. faecium 1091282, VRE): > 64 µg/mL | MIC ([13]; E. faecalis 1088051, VRE): 64 µg/mL (≈ 159 µM) | MIC ([13]; E. faecalis 1091563, VRE): 64 µg/mL (≈ 159 µM) | MIC ([13]; E. faecalis 1091720, VRE): 64 µg/mL (≈ 159 µM) | MIC ([13]; E. faecalis 1094112, VRE): > 64 µg/mL | MIC ([13]; E. faecalis 1100440, VRE): > 64 µg/mL | MIC ([14]; S. aureus 1088064, MRSA): 64 µg/mL (≈ 159 µM) | MIC ([14]; S. aureus 1088610, MRSA): 64 µg/mL (≈ 159 µM) | MIC ([14]; S. aureus 1088888, MRSA): > 64 µg/mL | MIC ([14]; S. aureus 1089106, MRSA): 64 µg/mL (≈ 159 µM)

CNC(C)C1CCC(N)C(OC2C(N)CC(N)C(OC3OCC(C)(O)C(NC)C3O)C2O)O1 (stereo not drawn) [gentamicin, reference compound]
effect on viability of MRSA persisters (in words) [15]: did not affect the viability

NS(=O)(=O)c1ccc(NCc2cn(-c3ccc(C(=O)O)cc3)nc2-c2ccc(C(F)(F)F)cc2)cc1 [Compound 49, 4-[4-[(4-sulfamoylanilino)methyl]-3-[4-(trifluoromethyl)phenyl]pyrazol-1-yl]benzoic acid]
antimicrobial activity (in words) [3]: almost eliminated the activity

O=C(O)c1cn(C2CC2)c2cc(N3CCNCC3)c(F)cc2c1=O [ciprofloxacin]
passage at which resistance started to develop [16]: 7 passage | fold more resistant ([16]; within two weeks of the start): 16 fold | fold more resistant [17]: 16 fold
